Experimental data from ChEMBL document CHEMBL1137258 (J Med Chem, 2006).
Values belong to the compound of their own block, whether it stands above or below them.

Experiments:
[1] = test system: RKO; assay: Cytotoxicity against proliferating RKOp27 cells after 72 hrs by Alamar Blue assay; format: functional, cell-based; conditions: Homo sapiens
How it was run: (§1)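 Human colon carcinoma RKOp27 line carrying ponasterone-A-inducible p27kip1. Induction gives G1-arrested cells, and uninduced cells stay proliferating. Viability was read as metabolic activity by Alamar Blue. IC50 values are the mean ± SD of two independent experiments, each with quadruplicate samples per concentration.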

[2] = test system: RKO; assay: Cytotoxicity against cell cycle arrested RKOp27 cells after 72 hrs by alamar blue assay; format: functional, cell-based; conditions: Homo sapiens; how it was run: as §1
[3] = biological target: Tubulin (Bos taurus); assay: Inhibition of [3H]colchicine binding to beta tubulin
[4] = test system: RKO; assay: Cytotoxicity against RKOp27 cells at 30 uM after 72 hrs by alamar blue assay; format: functional, cell-based; conditions: Homo sapiens
[5] = biological target: Tubulin (Bos taurus, UniProt Q6B856+Q862L2+Q862F3); assay: Inhibition of MAP containing bovine brain tubulin polymerization; format: functional

- IC50 [3]: 7.5 µM
SMILES: COc1ccc(Nc2nc(-n3cc(C)nc3C)cs2)cc1
- IC50 [1]: 0.25 µM
- IC50 [2]: > 100 µM

SMILES: COc1cc2c(c(OC)c1OC)-c1ccc(OC)c(=O)cc1[C@@H](NC(C)=O)CC2 [COLCHICINE]
- IC50 [1]: 0.016 µM
- IC50 [2]: > 5 µM

- IC50 [3]: 6.25 µM
SMILES: Cc1ccc(Nc2nc(-n3cc(C)nc3C)cs2)cc1
- IC50 [1]: 0.2 µM
- IC50 [2]: > 100 µM

SMILES: c1ccc(Nc2nc(-n3ccnc3)cs2)cc1
- IC50 [1]: > 100 µM
- IC50 [2]: > 100 µM

SMILES: Cc1nc2ccccc2n1-c1csc(Nc2ccccc2)n1
- IC50 [1]: 40 µM
- IC50 [2]: 50 µM

- IC50 [3]: 100 µM
SMILES: Brc1ccc(Nc2nc(-n3cnc4ccccc43)cs2)cc1
- IC50 [1]: > 100 µM
- IC50 [2]: > 100 µM

SMILES: Cc1nc2ccccc2n1-c1csc(Nc2cccc(Br)c2)n1
- IC50 [1]: 36 µM
- IC50 [2]: 85 µM

SMILES: Cc1nccn1-c1csc(Nc2cccc(Br)c2)n1
- IC50 [1]: > 100 µM
- IC50 [2]: > 100 µM

SMILES: COc1ccc(Nc2nc(-n3ccnc3)cs2)cc1
- IC50 [1]: > 100 µM
- IC50 [2]: > 100 µM

SMILES: c1ccc(Nc2nc(-n3cnc4ccccc43)cs2)cc1
- IC50 [1]: > 100 µM
- IC50 [2]: > 100 µM

SMILES: COc1cccc(Nc2nc(-n3ccnc3C)cs2)c1
- IC50 [1]: 22.5 µM
- IC50 [2]: > 100 µM

SMILES: Cc1nccn1-c1csc(Nc2ccc(S(N)(=O)=O)cc2)n1
- IC50 [1]: 49 µM
- IC50 [2]: > 100 µM

SMILES: Cc1cn(-c2csc(Nc3cccc(Br)c3)n2)c(C)n1
- IC50 [1]: > 100 µM
- IC50 [2]: > 100 µM

SMILES: COc1cccc(Nc2nc(-n3cc(C)nc3C)cs2)c1
- IC50 [1]: 22.5 µM
- IC50 [2]: 60 µM

SMILES: COc1cc([C@@H]2c3cc4c(cc3[C@H](O)[C@H]3COC(=O)[C@H]23)OCO4)cc(OC)c1OC [PODOFILOX]
- IC50 [1]: 0.029 µM
- IC50 [2]: > 0.5 µM

SMILES: Cc1nccn1-c1csc(Nc2ccccc2)n1
- IC50 [1]: 32.5 µM
- IC50 [2]: > 100 µM

SMILES: Cc1nccn1-c1csc(Nc2ccc(Br)cc2)n1
- IC50 [1]: 30 µM
- IC50 [2]: > 100 µM
- Activity [4]: Not toxic

SMILES: COc1ccc(Nc2nc(-n3cnc4ccccc43)cs2)cc1
- IC50 [1]: > 100 µM
- IC50 [2]: > 100 µM

- IC50 [5]: 1.25 µM
- IC50 [3]: 0.75 µM
SMILES: COc1ccc(Nc2nc(-n3c(C)nc4ccccc43)cs2)cc1
- IC50 [1]: 0.025 µM
- IC50 [2]: 52.5 µM

SMILES: COc1cccc(Nc2nc(-n3c(C)nc4ccccc43)cs2)c1
- IC50 [1]: 40 µM
- IC50 [2]: 60 µM

SMILES: Cc1nc2ccccc2n1-c1csc(Nc2ccc(S(N)(=O)=O)cc2)n1
- IC50 [1]: 45 µM
- IC50 [2]: 95 µM

- IC50 [5]: 1.2 µM
- IC50 [3]: 1.25 µM
SMILES: Cc1nc2ccccc2n1-c1csc(Nc2ccc(Br)cc2)n1
- IC50 [1]: 0.09 µM
- IC50 [2]: 60 µM

- IC50 [3]: 4 µM
SMILES: Cc1cn(-c2csc(Nc3ccc(Br)cc3)n2)c(C)n1
- IC50 [1]: 0.4 µM
- IC50 [2]: 45 µM

- IC50 [3]: 1 µM
SMILES: Cc1nc(C)c(-c2csc(Nc3ccc(Br)cc3)n2)s1
- IC50 [1]: 0.7 µM
- IC50 [2]: 30 µM

- IC50 [3]: 8 µM
SMILES: COc1ccc(Nc2nc(-n3ccnc3C)cs2)cc1
- IC50 [1]: 1.6 µM
- IC50 [2]: > 100 µM

- IC50 [5]: 3 µM
- IC50 [3]: 0.75 µM
SMILES: Cc1ccc(Nc2nc(-n3ccnc3C)cs2)cc1
- IC50 [1]: 0.45 µM
- IC50 [2]: > 100 µM
